# Reference: ChEMBL document CHEMBL3856258, “Phosphonate-based irreversible inhibitors of human γ-glutamyl transpeptidase (GGT). GGsTop is a non-toxic and highly selective inhibitor with critical electrostatic interaction with an active-site residue Lys562 for enhanced inhibitory activity” (Bioorg Med Chem, 2016)
# Calls of active or inactive are those of the source. The calls are words filed in the database; no cut-off is given here.
# Key:
# [1] = Cytotoxicity against CHL cells assessed as chromatid gap at 825 ug/ml preincubated for 6 hrs followed by 18 hrs incubation in fresh medium in absence of S9 fraction by Giemsa-staining-based microscopic analysis; format: toxicity, cell-based, Cricetulus griseus; conditions: chinese hamster
# [2] = system: Escherichia coli; assay: Genotoxicity in Escherichia coli WP2uvrA assessed as number of revertant colonies per plate at 61.7 ug/plate after 20 mins in presence of S9 fraction by Ames test (reference value: 26); format: toxicity; conditions: s9, 20 min
# [3] = species on record: Rattus norvegicus; assay: Cytotoxicity against Wistar rat BSC assessed as reduction in cell viability up to 1 mM after 24 hrs by neutral red method; format: toxicity
# [4] = system: Salmonella typhimurium; assay: Genotoxicity in Salmonella typhimurium TA1537 assessed as number of revertant colonies per plate at 1667 ug/plate after 20 mins in presence of S9 fraction by Ames test (reference value: 15); format: toxicity, organism-based; conditions: salmonella enterica subsp. enterica serovar typhimurium
# [5] = Cytotoxicity against CHL cells assessed as growth rate at 13.5 ug/ml preincubated for 6 hrs followed by 18 hrs incubation in fresh medium in presence of S9 fraction by MTT assay relative to control; format: toxicity, cell-based, Cricetulus griseus; conditions: chinese hamster, read-out: Activity
# [6] = system: Gamma-glutamyltranspeptidase 1 (Homo sapiens); assay: Inhibition of human wild-type N-terminal truncated GGT expressed in baculovirus infected High Five cells at 1 mM using gamma-Glu-PNA as substrate after 1 min by spectrophotometric method; conditions: BTI-TN-5B1-4
# [7] = system: Salmonella typhimurium; assay: Genotoxicity in Salmonella typhimurium TA1537 assessed as number of revertant colonies per plate at 1667 ug/plate after 20 mins in absence of S9 fraction by Ames test (reference value: 9); format: toxicity, organism-based; conditions: salmonella enterica subsp. enterica serovar typhimurium
# [8] = system: Salmonella typhimurium; assay: Genotoxicity in Salmonella typhimurium TA1535 assessed as number of revertant colonies per plate at 20.6 ug/plate after 20 mins in absence of S9 fraction by Ames test (reference value: 15); format: toxicity, organism-based; conditions: salmonella enterica subsp. enterica serovar typhimurium
# [9] = Cytotoxicity against CHL cells assessed as growth rate at 5.41 ug/ml after 24 hrs in absence of S9 fraction by MTT assay relative to control; format: toxicity, cell-based, Cricetulus griseus; conditions: chinese hamster, read-out: Activity
# [10] = species on record: Homo sapiens; assay: Irreversible inhibition of human GGT using gamma-Glu-AMC as substrate assessed as association rate constant by […] analysis
# In short: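 The enzyme source was a commercial human GGT preparation carrying bovine serum albumin as stabilizer (GGT <1% of protein). Hydrolytic activity was followed with γ-Glu-AMC as substrate. Irreversible inactivation was expressed as kon, the second-order rate constant for the inhibitor–enzyme reaction.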
# [11] = system: Salmonella typhimurium; assay: Genotoxicity in Salmonella typhimurium TA1537 assessed as number of revertant colonies per plate at 185 ug/plate after 20 mins in presence of S9 fraction by Ames test (reference value: 15); format: toxicity, organism-based; conditions: salmonella enterica subsp. enterica serovar typhimurium
# [12] = system: Escherichia coli; assay: Genotoxicity in Escherichia coli WP2uvrA assessed as number of revertant colonies per plate at 556 ug/plate after 20 mins in presence of S9 fraction by Ames test (reference value: 26); format: toxicity; conditions: s9, 20 min
# [13] = Cytotoxicity against CHL cells assessed as structural aberrations at 825 ug/ml preincubated for 6 hrs followed by 18 hrs incubation in fresh medium in presence of S9 fraction by Giemsa-staining-based microscopic analysis; format: toxicity, cell-based, Cricetulus griseus; conditions: chinese hamster
# [14] = Cytotoxicity against CHL cells assessed as growth rate at 1320 ug/ml preincubated for 6 hrs followed by 18 hrs incubation in fresh medium in absence of S9 fraction by MTT assay relative to control; format: toxicity, cell-based, Cricetulus griseus; conditions: chinese hamster, read-out: Activity
# [15] = system: Escherichia coli K-12; assay: Irreversible inhibition of Escherichia coli K-12 SH642 GGT using gamma-Glu-AMC as substrate assessed as association rate constant by […] analysis
# In short: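 GGT was purified from the periplasmic fraction of recombinant E. coli K-12 SH642. Hydrolytic activity was followed with γ-Glu-AMC as substrate. Irreversible inactivation was expressed as kon, the second-order rate constant for the inhibitor–enzyme reaction.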
# [16] = Hydrolytic stability of the compound in D2O assessed as formation of monomethyl phosphonate and phenol at 23 degC up to 28 days by 31P NMR spectroscopy; format: physicochemical; conditions: 672 h
# [17] = Cytotoxicity against CHL cells assessed as growth rate at 1320 ug/ml after 24 hrs in absence of S9 fraction by MTT assay relative to control; format: toxicity, cell-based, Cricetulus griseus; conditions: chinese hamster, read-out: Activity
# [18] = Cytotoxicity against CHL cells assessed as growth rate at 2.16 ug/ml after 24 hrs in absence of S9 fraction by MTT assay relative to control; format: toxicity, cell-based, Cricetulus griseus; conditions: chinese hamster, read-out: Activity
# [19] = Cytotoxicity against CHL cells assessed as number of cells with numerical aberrations at 1650 ug/ml preincubated for 6 hrs followed by 18 hrs incubation in fresh medium in presence of S9 fraction by Giemsa staining-based microscopic analysis relative to control; format: toxicity, cell-based, Cricetulus griseus; conditions: chinese hamster
# [20] = Cytotoxicity against CHL cells assessed as chromatid gap at 3300 ug/ml preincubated for 6 hrs followed by 18 hrs incubation in fresh medium in presence of S9 fraction by Giemsa-staining-based microscopic analysis; format: toxicity, cell-based, Cricetulus griseus; conditions: chinese hamster
# [21] = system: Salmonella typhimurium; assay: Genotoxicity in Salmonella typhimurium TA98 assessed as number of revertant colonies per plate at 5000 ug/plate after 20 mins in absence of S9 fraction by Ames test (reference value: 21); format: toxicity, organism-based; conditions: salmonella enterica subsp. enterica serovar typhimurium
# [22] = Cytotoxicity against CHL cells assessed as chromatid gap at 825 ug/ml after 24 hrs by Giemsa-staining-based microscopic analysis; format: toxicity, cell-based, Cricetulus griseus; conditions: chinese hamster
# [23] = system: Salmonella typhimurium; assay: Genotoxicity in Salmonella typhimurium TA1535 assessed as number of revertant colonies per plate at 20.6 ug/plate after 20 mins in presence of S9 fraction by Ames test (reference value: 13); format: toxicity, organism-based; conditions: salmonella enterica subsp. enterica serovar typhimurium
# [24] = Cytotoxicity against CHL cells assessed as growth rate at 3300 ug/ml preincubated for 6 hrs followed by 18 hrs incubation in fresh medium in presence of S9 fraction by MTT assay relative to control; format: toxicity, cell-based, Cricetulus griseus; conditions: chinese hamster, read-out: Activity
# [25] = system: Salmonella typhimurium; assay: Genotoxicity in Salmonella typhimurium TA100 assessed as number of revertant colonies per plate at 185 ug/plate after 20 mins in absence of S9 fraction by Ames test (reference value: 123); format: toxicity, organism-based; conditions: salmonella enterica subsp. enterica serovar typhimurium
# [26] = Cytotoxicity against CHL cells assessed as chromatid gap at 3300 ug/ml after 24 hrs by Giemsa-staining-based microscopic analysis; format: toxicity, cell-based, Cricetulus griseus; conditions: chinese hamster
# [27] = system: Salmonella typhimurium; assay: Genotoxicity in Salmonella typhimurium TA98 assessed as number of revertant colonies per plate at 185 ug/plate after 20 mins in absence of S9 fraction by Ames test (reference value: 21); format: toxicity, organism-based; conditions: salmonella enterica subsp. enterica serovar typhimurium
# [28] = system: Salmonella typhimurium; assay: Genotoxicity in Salmonella typhimurium TA98 assessed as number of revertant colonies per plate at […] ug/plate after 20 mins in presence of S9 fraction by Ames test (reference value: 26); format: toxicity, organism-based; conditions: salmonella enterica subsp. enterica serovar typhimurium
# [29] = system: Escherichia coli; assay: Genotoxicity in Escherichia coli WP2uvrA assessed as number of revertant colonies per plate at 5000 ug/plate after 20 mins in presence of S9 fraction by Ames test (reference value: 26); format: toxicity; conditions: s9, 20 min
# [30] = Cytotoxicity against CHL cells assessed as growth rate at 33.8 ug/ml after 24 hrs in absence of S9 fraction by MTT assay relative to control; format: toxicity, cell-based, Cricetulus griseus; conditions: chinese hamster, read-out: Activity
# [31] = Cytotoxicity against CHL cells assessed as growth rate at 84.5 ug/ml preincubated for 6 hrs followed by 18 hrs incubation in fresh medium in absence of S9 fraction by MTT assay relative to control; format: toxicity, cell-based, Cricetulus griseus; conditions: chinese hamster, read-out: Activity
# [32] = system: Salmonella typhimurium; assay: Genotoxicity in Salmonella typhimurium TA98 assessed as number of revertant colonies per plate at 1667 ug/plate after 20 mins in absence of S9 fraction by Ames test (reference value: 21); format: toxicity, organism-based; conditions: salmonella enterica subsp. enterica serovar typhimurium
compound,measurement,setting,value
COP(=O)(CCC(N)C(=O)O)Oc1cccc(CC(=O)O)c1 (configuration not stated),Activity,[1],1%
same,Activity,[2],28
same,Activity,[3],Non-Toxic
same,Activity,[4],18
same,"viability at 18 h, 13.5 ug/ml",[5],103%
same,inhibition,[6],Active
same,Activity,[7],10
same,Activity,[8],15
same,"viability at 24 h, 5.41 ug/ml",[9],105%
same,K,[10],51 M⁻¹ s⁻¹
same,Activity,[11],12
same,Activity,[12],27
same,Activity,[13],1%
same,"viability at 18 h, 1320 ug/ml",[14],95.7%
same,K,[15],150 M⁻¹ s⁻¹
same,Stability,[16],Stable
same,"viability at 24 h, 1320 ug/ml",[17],92.6%
same,"viability at 24 h, 2.16 ug/ml",[18],98%
same,Activity,[19],0%
same,Activity,[20],0%
same,Activity,[21],24
same,Activity,[22],0%
same,Activity,[23],11
same,"viability at 18 h, 3300 ug/ml",[24],96.8%
same,Activity,[25],128
same,Activity,[26],0%
same,Activity,[27],24
same,Activity,[28],25
same,Activity,[29],34
same,"viability at 24 h, 33.8 ug/ml",[30],105%
same,"viability at 18 h, 84.5 ug/ml",[31],102%
same,Activity,[32],23
